# Compound activity (PubChem BioAssay)
# In the library only some 4.7% were active in any assay of this set; here they are far more common.
# m5-HT2A agonist: activates the mouse 5-HT2A serotonin receptor; activation, % at 7.6 µM; CHO-K1 mHTR2A beta-arrestin complementation, luminescence; percent of 30 µM serotonin response; AID 624169; 0.66% of 360,000 active;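 active means activation above a run cutoff, the mean activation of all tested compounds plus 3 SD, cut at about 14% in these data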;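 further: 0% = plate median of compound wells and 100% = 30 µM serotonin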
# AHR activator: human AHR activation; AHR-responsive luciferase reporter cells, luminescence; activation, % at 5 µM; 2.5% of 320,000 active; in the data active means activation above about 47%;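 further: 0% = vehicle wells and 100% = reference agonist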
# MC4R antagonist: antagonists of human melanocortin 4 receptor (MC4R). P32245. MC4R-expressing cells, MTII-stimulated cAMP, LANCE TR-FRET. inhibition, % at 6.5 µM. 0.48% of 360,000 active. AID 540295;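 active means inhibition above its plate's cutoff, the mean of tested wells on that plate plus 3 SD, cut at about 29% in these data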;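 further: 0% = Melanotan II alone and 100% = Melanotan II plus saturating MCL0020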
# Target sequence (P32245 whole entry, looked up): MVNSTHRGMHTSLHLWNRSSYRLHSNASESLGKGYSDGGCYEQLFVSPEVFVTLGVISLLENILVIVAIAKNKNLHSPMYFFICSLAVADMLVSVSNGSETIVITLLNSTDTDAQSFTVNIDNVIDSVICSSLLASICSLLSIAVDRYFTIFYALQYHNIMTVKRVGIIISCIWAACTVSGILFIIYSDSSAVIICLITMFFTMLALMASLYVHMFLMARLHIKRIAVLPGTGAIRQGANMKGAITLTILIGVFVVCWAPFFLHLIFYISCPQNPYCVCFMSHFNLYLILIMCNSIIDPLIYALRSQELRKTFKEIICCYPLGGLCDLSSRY
#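 Assay system: U2OS-MC4R stable cell line; Also added: Melanotan II; Technique: Eu-cAMP/anti-cAMP TR-FRET, emission 671 nm; Times: 30-min compound, 1-h challenge, 1-h detection, room temperature.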
# MC4R barr agon: agonists of human melanocortin 4 receptor (MC4R) beta-arrestin; P32245; U2OS MC4R beta-arrestin complementation, luminescence; percent of melanotan II response, DMSO zero; activation, % at 8.9 µM; 0.98% of 360,000 active;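 active means activation above a per-plate cutoff, the mean activation of sample wells on that plate plus 3 SD, cut at about 8% in these data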
# FXN GAA850 act: increases GAA850 frataxin promoter reporter activity; AID 540364; 0.56% of 360,000 active; activation, % at 6 µM; HEK293 lucGAA850 FXN promoter luciferase reporter, 24 h; percent of 10 µM SAHA response;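 active means activation above the average of all compounds screened plus 3 SD, cutoff fixed separately per campaign, cut at about 7.5% in these data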;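 further: 0% = DMSO wells and 100% = 10 µM SAHA wells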
# MC4R barr ag: human MC4R beta-arrestin agonism confirmation; shares compounds with MC4R barr agon; activation, % at 8.9 µM; U2OS MC4R beta-arrestin recruitment, luminescence; scaled DMSO 0%, Melanotan II 100%; 31% of 2,400 active;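 active means mean activation across replicates above the hit cutoff set in the earlier primary screen, cut at about 8% in these data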
# MOR-DOR barr ag: activates mu-delta opioid heterodimer, MC4R agonist counter-screen. 5.8% of 2,400 active. U2OS PathHunter beta-arrestin, beta-gal luminescence; percent of deltorphin B response, DMSO zero. AID 602194. activation, % at 9.2 µM. shares compounds with MC4R barr agon;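 active means mean activation across replicates exceeds the hit threshold derived in the earlier primary screen, cut at about 18% in these data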;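 further: 100% = deltorphin B at 0.9 µM final and 0% = DMSO alone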
# * = called active by the depositor; . = not tested or not shown.
SMILES,m5-HT2A agonist,AHR activator,MC4R antagonist,MC4R barr agon,FXN GAA850 act,MC4R barr ag,MOR-DOR barr ag
OC(c1cc(F)cc(Cl)c1)c1ncc(-c2ccc(Cl)cc2)[nH]1 (stereo not given),1.1,.,-1.1,9.8*,-0.2,2.3,7.3
Cc1nc(-c2ccccc2)cc(-c2ccccc2)n1,-2.5,18.3,9.2,-0.7,0.4,.,.
CCOc1ccc(Cn2c3ccc(OC)cc3c3nc4ccccc4nc32)cc1,3.0,1.8,-2.3,29.6*,2.2,37.6*,14.7
CC(Oc1ccc2ccc(=O)oc2c1)C(=O)NC1CC(C)(C)NC(C)(C)C1 (stereo not given),-0.3,0.2,-1.9,-2.3,0.0,.,.
CC1(C(=O)Nc2cccc(NS(C)(=O)=O)c2)Cc2c(-c3cccc(C(N)=O)c3)ccnc2O1 (stereo not given),-3.4,.,-1.6,-1.3,-0.7,.,.
C[C@H](CO)N1C[C@H](C)[C@H](CN(C)S(=O)(=O)c2ccc3ccccc3c2)OCc2cnnn2CCCC1=O,3.4,.,3.9,-0.3,-0.3,.,.
COc1ccc(NC(=O)Nc2cccc(Cl)c2Cl)c(OC)n1,-2.2,-5.2,4.2,23.3*,0.8,5.4,6.1
Cc1cc(C)cc(CC(=O)N2CCC2(C)C(=O)NS(=O)(=O)c2cccc(OC(F)F)c2)c1 (stereo not given),-0.5,.,3.8,-1.8,-0.1,.,.
COc1ccc(CC2(CO)CCN(Cc3ccncc3)CC2)cc1,3.3,-0.3,1.7,0.9,0.8,.,.
COc1ccc(OC)c(CN2C(=O)c3ccccc3C2c2nnnn2C2CCCC2)c1 (stereo not given),0.2,.,.,.,.,.,.
COc1ccc(C(CNC(=O)CCNS(=O)(=O)c2ccc(Br)cc2)N2CCOCC2)cc1 (stereo not given),-3.1,.,6.5,-0.9,-0.3,.,.
Cc1ccc(-c2nnc(-c3ccc4ccccc4c3)o2)cc1,-1.5,.,3.0,10.2*,5.1,-3.7,1.1
C[C@@H]1CN([C@H](C)CO)C(=O)CCCn2cc(nn2)CO[C@H]1CN(C)C(=O)Nc1cccc(C(F)(F)F)c1,-3.2,.,2.1,-0.5,0.5,.,.
O=C(NCCC1=CCCCC1)c1cc(S(=O)(=O)N2CCOCC2)c(Cl)cc1Cl,3.5,1.3,5.2,10.1*,-1.0,0.1,4.7
COc1ccc(/C(C)=N/Nc2ncc(Cl)cc2Cl)c(O)c1,-7.9,15.0,-6.2,12.8*,1.8,-2.1,1.8
CCOC(=O)c1sc(NC(=O)c2cccc(S(=O)(=O)N(CC)CC)c2)cc1C,1.3,9.8,17.6,11.7*,-3.3,0.5,5.4
Cc1ccc(OCc2nnc(SCC(=O)Nc3sc(C)c(C)c3C#N)n2C)cc1,8.2,2.0,-1.1,17.5*,3.0,2.5,4.7
O=C(Nc1cc(-c2nc3ccccc3s2)ccc1Cl)c1ccc2c(c1)OCO2,0.6,21.6,6.2,24.2*,-0.2,20.7*,1.9
CCC(C)NC(=O)c1c(N)n(/N=C/c2cccnc2)c2nc3ccccc3nc12 (stereo not given),2.8,10.2,9.8,13.4*,6.0,27.8*,6.0
CCCCCCn1c(=O)n2n(c1=O)[C@@H]1CN(S(=O)(=O)c3ccc(C)cc3)C[C@]1(O)[C@@H](OC(=O)NCc1ccccc1)C2,5.9,.,6.6,10.1*,-0.7,8.5*,3.1
CNc1ccc(Cl)cc1S(=O)(=O)c1ccccc1[N+](=O)[O-],2.0,.,.,.,.,.,.
NC(=O)c1c(NC(=O)C2COc3ccccc3O2)sc2c1CCN(Cc1ccccc1)C2 (stereo not given),-1.7,-0.9,20.8,13.9*,-1.0,1.2,5.5
CCOc1ccc(C(=O)Nc2ccc(S(=O)(=O)N3C[C@@H]4C[C@@H](C3)c3cccc(=O)n3C4)cc2)cc1,-1.1,-1.3,2.8,-1.1,-2.0,.,.
CC(=O)Nc1ccc(NC(=O)c2cc(-c3ccc(C)c(C)c3O)n[nH]2)cc1,-0.4,1.0,-3.6,9.7*,1.4,4.2,2.3
CC1(C(=O)NS(=O)(=O)c2ccc(Cl)s2)CCN1C(=O)C1CCCCC1 (stereo not given),-1.2,.,3.6,-1.4,-1.1,.,.
SMILES,m5-HT2A agonist,AHR activator,MC4R antagonist,MC4R barr agon,FXN GAA850 act,MC4R barr ag,MOR-DOR barr ag
COc1cccc(-c2cc(NC(C)=O)c3ncc(-c4ccc(OC)c(OC)c4)n3c2)c1,-5.3,.,6.2,16.7*,5.2,10.6*,2.7
Cc1c[nH]c(=O)c([N+](=O)[O-])c1,4.2,-0.1,0.3,0.9,-0.1,.,.
Cc1ccc(C)c(C(=O)COC(=O)c2n[nH]c3ccccc23)c1,5.0,6.0,-13.9,16.4*,1.1,16.1*,8.5
CCS(=O)(=O)c1ccc(N=Nc2ccc(O)c3ncccc23)c(OC)c1,-4.0,.,-0.5,-6.1,-0.3,.,.
CCC(Sc1nc2ccsc2c(=O)n1Cc1ccc(C(=O)O)cc1)C(=O)Nc1ccc(C)c(Cl)c1 (stereo not given),-0.7,-1.2,21.1,-3.4,0.1,.,.
Nc1ccc(O)c2c1C(=O)c1ccccc1C2=O,-5.7,5.8,14.7,-2.7,3.2,.,.
CCOC(=O)CCCN1CC(O)=C(c2nc(-c3ccc(Cl)cc3)cs2)C1=N,-0.7,12.5,-0.1,22.6*,2.3,4.7,2.3
N#Cc1c2ccc(OCC(=O)NCc3ccco3)cc2n2ccccc12,-3.3,20.7,12.1,14.5*,-0.8,3.0,5.4
N/C(=N\c1nc(CSc2nc3ccccc3s2)cc(=O)[nH]1)Nc1ccc(F)cc1,-5.8,30.1,1.6,11.7*,1.4,1.4,3.4
Cc1cccc2cc(-c3nc4ccc(C(=O)O)cc4[nH]3)c(=O)oc12,4.3,3.4,-11.4,-0.3,2.2,.,.
COc1ccc(CNC(=S)Nc2ccc3nc(N4CCOCC4)cc(C)c3c2)cc1,-0.7,2.8,13.9,40.8*,2.2,11.1*,7.9
CCCCCN(C(=O)CCC(=O)OC(C)C(=O)c1ccccc1)c1c(N)n(CCCC)c(=O)[nH]c1=O (stereo not given),-1.3,-1.6,5.7,0.5,1.1,.,.
COc1cc(OC)cc(-c2sc3ccc(OC)cc3c2C#CC2(N)CCCCC2)c1,-4.5,10.8,17.7,21.1*,-1.1,14.5*,6.2
O=C(COC(=O)c1ccccc1O)Nc1cccc2ccccc12,-6.5,2.1,-1.9,12.5*,0.1,0.6,2.2
CCn1c(=O)c2sccc2n2c(CCCC(=O)NCc3cccnc3)nnc12,3.6,2.1,19.1,-1.1,1.7,.,.
CCCOc1ccc(N2C(=O)CC(NNC(=O)c3ccc(COc4ccccc4)o3)C2=O)cc1 (stereo not given),-0.1,2.1,20.6,13.0*,-1.2,4.8,7.1
Cc1cc(C(C)(C)C)cc(C)c1COC(=O)CN1C(=O)NC2(CCCC2)C1=O,-2.7,-0.8,5.7,0.3,0.6,.,.
Cc1cc(C)nc(Nc2ccccc2Br)n1,4.9,3.6,-7.8,-1.4,0.1,.,.
O=C(Cc1cccs1)N=Nc1c(O)[nH]c2ccccc12,-1.8,7.6,-12.6,-2.7,5.2,.,.
Cc1ccc(C)c(OCCC(=O)OCC(=O)NC(=O)NC2CCCC2)c1,7.8,-0.9,7.6,13.9*,-2.0,3.1,8.0
